Test results from ChEMBL document CHEMBL4706662, “Design and Evaluation of Peptide Dual-Agonists of GLP-1 and NPY2 Receptors for Glucoregulation and Weight Loss with Mitigated Nausea and Emesis” (J Med Chem, 2021).
Active and inactive are the calls of the source. The rule behind the calls is not given here. Square brackets hold non-standard residues; d marks the D form. Peptide text beside a SMILES is read from it. ξ: configuration not given here. ξF = NC(Cc1ccccc1)C(=O)O

Assays:
[1] = biological target: T1, Glucagon-like peptide 1 receptor (Homo sapiens, UniProt P43220); experiment: Displacement of GLP-1-red from human GLP-1R expressed in CHO-K1 cells by fluorescent competitive binding assay; assay type: cell-based
T1 sequence (P43220 whole entry): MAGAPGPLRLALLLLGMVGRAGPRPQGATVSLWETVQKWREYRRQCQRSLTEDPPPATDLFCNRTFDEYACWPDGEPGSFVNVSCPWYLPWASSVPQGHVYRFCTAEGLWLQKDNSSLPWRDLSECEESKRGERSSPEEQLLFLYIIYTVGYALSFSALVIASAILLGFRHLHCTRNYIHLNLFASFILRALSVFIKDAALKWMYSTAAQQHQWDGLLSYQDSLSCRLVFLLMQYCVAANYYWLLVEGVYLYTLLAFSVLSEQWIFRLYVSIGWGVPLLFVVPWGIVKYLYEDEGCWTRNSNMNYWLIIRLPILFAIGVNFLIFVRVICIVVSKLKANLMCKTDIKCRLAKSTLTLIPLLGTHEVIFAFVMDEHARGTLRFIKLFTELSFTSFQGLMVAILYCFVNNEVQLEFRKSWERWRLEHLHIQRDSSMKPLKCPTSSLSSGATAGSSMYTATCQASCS

[2] = biological target: T1, Glucagon-like peptide 1 receptor; experiment: Agonist activity at human GLP-1R expressed in HEK293 cells assessed as stimulation of cAMP accumulation by FRET assay; assay type: functional, cell-based
[3] = biological target: T2, Neuropeptide Y receptor type 2 (Homo sapiens, UniProt P49146); experiment: Agonist activity at human NPY2R expressed in HEK293 cells assessed as inhibition of adenosine-induced stimulation of cAMP accumulation by FRET assay; assay type: functional, cell-based
T2 sequence (P49146 whole entry): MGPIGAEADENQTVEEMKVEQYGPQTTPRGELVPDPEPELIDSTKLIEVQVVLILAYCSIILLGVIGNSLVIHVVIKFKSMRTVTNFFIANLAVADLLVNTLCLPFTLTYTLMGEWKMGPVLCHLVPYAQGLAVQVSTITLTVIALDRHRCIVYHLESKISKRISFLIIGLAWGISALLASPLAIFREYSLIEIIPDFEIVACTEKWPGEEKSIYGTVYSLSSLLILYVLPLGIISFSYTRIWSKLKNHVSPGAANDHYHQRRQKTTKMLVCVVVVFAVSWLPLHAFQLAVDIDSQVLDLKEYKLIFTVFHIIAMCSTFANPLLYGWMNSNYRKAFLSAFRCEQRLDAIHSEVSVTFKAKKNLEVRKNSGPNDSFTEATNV

[4] = biological target: T3, Glucagon-like peptide 1 receptor (Rattus norvegicus, UniProt P32301); experiment: Agonist activity at rat GLP-1R expressed in HEK293 cells assessed as stimulation of cAMP accumulation by FRET assay; assay type: functional, cell-based
T3 sequence (P32301 whole entry): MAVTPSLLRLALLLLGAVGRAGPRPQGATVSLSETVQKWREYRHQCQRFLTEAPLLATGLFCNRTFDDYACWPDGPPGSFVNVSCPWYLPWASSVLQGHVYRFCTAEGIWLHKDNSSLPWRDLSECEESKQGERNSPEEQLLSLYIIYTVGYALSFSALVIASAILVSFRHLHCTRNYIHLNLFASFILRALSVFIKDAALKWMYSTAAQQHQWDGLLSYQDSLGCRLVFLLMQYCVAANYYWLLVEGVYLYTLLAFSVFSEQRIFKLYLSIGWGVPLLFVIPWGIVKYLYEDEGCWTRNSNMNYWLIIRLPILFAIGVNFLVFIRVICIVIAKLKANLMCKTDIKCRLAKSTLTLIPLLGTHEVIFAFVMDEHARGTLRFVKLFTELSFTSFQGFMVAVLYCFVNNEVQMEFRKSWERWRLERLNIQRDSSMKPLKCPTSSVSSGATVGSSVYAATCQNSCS

Glucagon receptor = Glucagon receptor (Rattus norvegicus, UniProt P30082); experiment: Agonist activity at rat glucagon receptor expressed in HEK293 cells assessed as stimulation of cAMP accumulation by FRET assay; assay type: functional, cell-based
Chain of Glucagon receptor (P30082 whole entry): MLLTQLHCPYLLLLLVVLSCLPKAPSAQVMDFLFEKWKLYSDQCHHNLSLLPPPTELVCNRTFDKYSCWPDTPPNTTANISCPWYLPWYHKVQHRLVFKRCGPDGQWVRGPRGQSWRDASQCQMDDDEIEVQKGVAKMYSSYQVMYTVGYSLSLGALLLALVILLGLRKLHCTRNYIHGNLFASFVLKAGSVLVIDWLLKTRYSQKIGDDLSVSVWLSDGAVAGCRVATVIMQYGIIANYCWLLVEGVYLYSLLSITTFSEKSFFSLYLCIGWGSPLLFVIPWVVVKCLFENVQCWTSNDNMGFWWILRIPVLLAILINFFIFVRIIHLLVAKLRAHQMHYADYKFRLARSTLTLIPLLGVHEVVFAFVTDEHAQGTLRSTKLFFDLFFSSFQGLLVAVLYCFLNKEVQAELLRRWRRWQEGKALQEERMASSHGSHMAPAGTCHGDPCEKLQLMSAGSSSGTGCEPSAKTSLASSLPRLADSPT

[5] = biological target: T4, Neuropeptide Y receptor type 1 (Homo sapiens, UniProt P25929); experiment: Agonist activity at human NPY1R expressed in HEK293 cells assessed as inhibition of adenosine-induced stimulation of cAMP accumulation by FRET assay; assay type: functional, cell-based
T4 sequence (P25929 whole entry): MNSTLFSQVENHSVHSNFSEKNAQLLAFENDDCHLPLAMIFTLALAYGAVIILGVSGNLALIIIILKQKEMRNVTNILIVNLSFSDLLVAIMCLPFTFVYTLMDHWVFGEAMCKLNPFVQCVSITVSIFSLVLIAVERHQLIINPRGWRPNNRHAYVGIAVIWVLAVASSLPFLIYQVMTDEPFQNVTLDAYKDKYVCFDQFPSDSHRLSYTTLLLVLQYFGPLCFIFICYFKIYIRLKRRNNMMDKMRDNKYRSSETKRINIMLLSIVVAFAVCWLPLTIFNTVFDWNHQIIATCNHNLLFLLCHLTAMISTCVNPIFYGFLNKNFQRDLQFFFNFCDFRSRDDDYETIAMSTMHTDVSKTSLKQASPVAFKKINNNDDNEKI

Rattus norvegicus [6] = experiment: Suppression of food intake in Sprague-Dawley rat model of DIO at 10 nmol/kg dosed daily for 5 days; assay type: functional, organism-based; conditions: time 5.0 day
[7] = Toxicity in musk shrew assessed as induction of emesis at 10 to 60 nmol/kg, ip measured after 120 mins; assay type: organism-based; conditions: suncus murinus, in vivo, 2 h, dose 10-60 nmol/kg
[8] = Half life in Sprague-Dawley rat liver microsomes at 30 uM in presence of NADPH by HPLC analysis; assay type: ADME, Microsome
Rattus norvegicus [9] = experiment: Suppression of cumulative food intake in lean Sprague-Dawley rat at 10 to 20 nmol/kg dosed daily for 2 days relative to control; assay type: functional; conditions: dose 10-20 nmol/kg, time 2 day
Rattus norvegicus [10] = experiment: Suppression of body weight in Sprague-Dawley rat model of DIO at 10 nmol/kg dosed daily for 5 days; assay type: functional; conditions: time 5 day
[11] = biological target: T5, Neuropeptide Y receptor type 2 (Homo sapiens) (UniProt P49146); experiment: Agonist activity at human NPY2R expressed in HEK293 cells assessed as inhibition of adenosine-induced stimulation of cAMP accumulation in presence of NPY2-R antagonist […] by FRET assay; assay type: functional, cell-based
T5 sequence (whole entry): T2 sequence (P49146 whole entry)

Pancreatic islet [12] = experiment: Stimulation of glucose stimulated insulin secretion in rat pancreatic islets at 50 nM in presence of 3 mM glucose incubated for 60 mins; assay type: functional, tissue-based
Suncus murinus [13] = experiment: Improvement in glucose clearance in musk shrew at 10 nmol/kg, ip measured 20 to 60 mins following glucose administration by IPGTT method; assay type: functional, organism-based; conditions: time 20-60 min
Outline: (§1)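 Male musk shrews (~8 months, 60–65 g, n = 9), within-subject counterbalanced. Baseline tail glucose by glucometer, then IP drug or saline (1 mL/100 g); 30 min later IP glucose 2 g/kg, glucose read at 20, 40, 60 and 120 min.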

Rattus norvegicus [14] = experiment: Suppression of cumulative food intake in lean Sprague-Dawley rat at 0.3 to 60 nmol/kg dosed daily for 2 days; assay type: functional, organism-based; conditions: dose 0.3-60 nmol/kg, time 2.0 day
[15] = biological target: T1, Glucagon-like peptide 1 receptor; experiment: Agonist activity at human GLP-1R expressed in HEK293 cells assessed as stimulation of cAMP accumulation in presence of GLP-1R antagonist exendin9-39 by FRET assay; assay type: functional, cell-based
Outline: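 HEK293 cells stably expressing human GLP-1R, transduced with H188 cAMP FRET reporter (16 h, MOI 25), read in SES (pH 7.4, 11 mM glucose, 0.1% BSA). Antagonist Ex(9–39) added 20 min before agonist. Excitation 435 nm; 485/535 emission ratio baseline-normalized, read in real time. Triplicate independent runs; EC50 by nonlinear regression of peak FRET values.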

Rattus norvegicus [16] = experiment: Effect on glucose clearance in Sprague-Dawley rat model of DIO at 10 nmol/kg dosed daily for 5 days; assay type: functional, organism-based; conditions: time 5.0 day
Rattus norvegicus [17] = experiment: Suppression of blood glucose level in prediabetic Sprague-Dawley rat model of DIO assessed as reduction in post-dextrose bolus blood glucose at 10 nmol/kg dosed daily for 5 days by IPGTT method; assay type: functional, organism-based; conditions: time 5.0 day
Pancreatic islet [18] = experiment: Stimulation of glucose stimulated insulin secretion in rat pancreatic islets at 50 nM in presence of 10 mM glucose incubated for 60 mins; assay type: functional, tissue-based
[19] = Toxicity in lean Sprague-Dawley rat assessed as induction at 0.3 to 60 nmol/kg dosed daily for 2 days by kaolin consumption assay; conditions: in vivo, 48 h
[20] = Intrinsic clearance in Sprague-Dawley rat liver microsomes at 30 uM in presence of NADPH by HPLC analysis; assay type: ADME, Microsome
Suncus murinus [21] = experiment: Improvement in glucose clearance in musk shrew assessed as increase in plasma glucose clearing rate at 10 nmol/kg, ip measured 20 to 60 mins following glucose administration by IPGTT method; assay type: functional, organism-based; conditions: time 20-60 min; outline: as §1
Rattus norvegicus [22] = experiment: Suppression of fasting blood glucose in Sprague-Dawley rat model of DIO at 10 nmol/kg dosed daily for 5 days; assay type: functional, organism-based; conditions: time 5.0 day

CC[C@H](C)[C@H](NC(=O)C(Cc1ccccc1)NC(=O)[C@H](CC(C)C)NC(=O)[C@H](CCCNC(=N)N)NC(=O)[C@@H](NC(=O)[C@H](C)NC(=O)[C@H](CCC(=O)O)NC(=O)[C@H](CCC(=O)O)NC(=O)[C@H](CCC(=O)O)NC(=O)[C@H](CCSC)NC(=O)[C@H](CCC(N)=O)NC(=O)[C@H](CCCCN)NC(=O)[C@H](CO)NC(=O)[C@H](CC(C)C)NC(=O)[C@H](CC(=O)O)NC(=O)[C@H](CO)NC(=O)[C@@H](NC(=O)[C@H](Cc1ccccc1)NC(=O)[C@@H](NC(=O)CNC(=O)[C@H](CCC(N)=O)NC(=O)[C@H](CO)NC(=O)[C@@H](N)Cc1cnc[nH]1)[C@@H](C)O)[C@@H](C)O)C(C)C)C(=O)N[C@@H](CCC(=O)O)C(=O)N[C@@H](Cc1c[nH]c2ccccc12)C(=O)N[C@@H](CC(C)C)C(=O)N[C@@H](CCCCN)C(=O)N[C@@H](CC(N)=O)C(=O)NCC(=O)NCC(=O)N1CCC[C@@H]1C(=O)N[C@@H](CO)C(=O)N[C@@H](CCCNC(=N)N)C(=O)N[C@@H](Cc1cnc[nH]1)C(=O)N[C@@H](Cc1ccc(O)cc1)C(=O)N[C@@H](CC(C)C)C(=O)N[C@@H](CC(N)=O)C(=O)N[C@@H](CC(C)C)C(=O)N[C@H](C(=O)N[C@H](C(=O)N[C@@H](CCCNC(=N)N)C(=O)N[C@@H](CCC(N)=O)C(=O)N[C@@H](CCCNC(=N)N)C(=O)N[C@@H](Cc1ccc(O)cc1)C(=O)O)[C@@H](C)O)C(C)C (some centres undefined)
IC50 ([1]; cho-k1): 27.5 nM | EC50 ([2]; hek293): 0.24 nM | IC50 ([3]; hek293): 32 nM | EC50 ([4]; hek293): 0.12 nM | EC50 (Glucagon receptor; hek293): 30 nM

CC[C@H](C)[C@H](NC(=O)C(Cc1ccccc1)NC(=O)[C@H](CC(C)C)NC(=O)[C@H](CCCNC(=N)N)NC(=O)[C@@H](NC(=O)[C@H](C)NC(=O)[C@H](CCC(=O)O)NC(=O)[C@H](CCC(=O)O)NC(=O)[C@H](CCC(=O)O)NC(=O)[C@H](CCSC)NC(=O)[C@H](CCC(N)=O)NC(=O)[C@H](CCCCN)NC(=O)[C@H](CO)NC(=O)[C@H](CC(C)C)NC(=O)[C@H](CC(=O)O)NC(=O)[C@H](CO)NC(=O)[C@@H](NC(=O)[C@H](Cc1ccccc1)NC(=O)[C@@H](NC(=O)CNC(=O)[C@H](CCC(N)=O)NC(=O)[C@H](CO)NC(=O)[C@@H](N)Cc1cnc[nH]1)[C@@H](C)O)[C@@H](C)O)C(C)C)C(=O)N[C@@H](CCC(=O)O)C(=O)N[C@@H](Cc1c[nH]c2ccccc12)C(=O)N[C@@H](CC(C)C)C(=O)N[C@@H](CCCCN)C(=O)N[C@@H](CC(N)=O)C(=O)N[C@@H](CCCNC(=N)N)C(=O)N[C@@H](Cc1cnc[nH]1)C(=O)N[C@@H](Cc1ccc(O)cc1)C(=O)N[C@@H](CC(C)C)C(=O)N[C@@H](CC(N)=O)C(=O)N[C@@H](CC(C)C)C(=O)N[C@H](C(=O)N[C@H](C(=O)N[C@@H](CCCNC(=N)N)C(=O)N[C@@H](CCC(N)=O)C(=O)N[C@@H](CCCNC(=N)N)C(=O)N[C@@H](Cc1ccc(O)cc1)C(=O)O)[C@@H](C)O)C(C)C (some centres undefined) (H-HSQGTFTSDLSKQMEEEAVRL[ξF]IEWLKNRHYLNLVTRQRY-OH)
IC50 [1]: 321 nM | EC50 [2]: 0.533 nM | IC50 [3]: 61 nM | EC50 (Glucagon receptor): > 3000 nM

H-HSQGTFTSDLSKQMEEEAVRLFIEWLKNRYYASLRRHYLNLVTRQRY-NH2
IC50 [1]: > 1000 nM | EC50 (Glucagon receptor): > 3000 nM | IC50 [5]: 82 nM

H-HSQGTFTSDLSKQMEEWAVRLFIEWLKNGGPSRYYASLRRHYLNLVTRQRY-NH2
IC50 [1]: > 1000 nM | EC50 [2]: 2.3 nM | IC50 [3]: 25 nM | EC50 (Glucagon receptor): > 3000 nM

H-H[dS]QGTFTSDLSKYLEEEAVREFIAWLKNGGPSRHYLNLVTRQRY-NH2
Activity (Rattus norvegicus [6]): Active | Activity [7]: Non-Toxic | half-life at 30 µM [8]: 2.27 h | Activity (Rattus norvegicus [9]): 71.4% | Activity (Rattus norvegicus [10]): 5% | Activity [11]: inactive | Activity (Pancreatic islet [12]): inactive | IC50 [1]: 113 nM | Activity (Suncus murinus [13]): Active | Activity (Rattus norvegicus [14]): Dose-dependent effect | Activity [15]: inactive | Activity (Rattus norvegicus [16]): Active | EC50 [2]: 0.33 nM | Activity (Rattus norvegicus [17]): Active | Activity (Pancreatic islet [18]): Active | IC50 [3]: 10 nM | Activity [19]: Non-Toxic | EC50 [4]: 0.48 nM | EC50 (Glucagon receptor): > 3000 nM | microsomal CLint at 30 µM [20]: 32.5 µL/min/mg | Activity (Suncus murinus [21]): Active | Activity (Rattus norvegicus [22]): Active | IC50 [5]: 27 nM
